Laboratory results from ChEMBL document CHEMBL3045116, “Synthesis and biological evaluation of 2-(5-substituted-1-((diethylamino)methyl)-2-oxoindolin-3-ylidene)-N-substituted-hydrazinecarbothioamides” (Med Chem Res, 2013).

Assays:
Influenza B virus = experiment: Antiviral activity against Influenza B virus infected in MDCK cells assessed as reduction of virus-induced cytopathic effect after 3 days by colorimetric formazan-based MTS assay; assay type: functional, organism-based; conditions: 72 h
Method in brief: (§1)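 Confluent cell monolayers were infected with 100 CCID50 of virus, and serial dilutions of compound were added at the time of infection.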

Influenza A virus H3N2 = experiment: Antiviral activity against Influenza A virus H3N2 infected MDCK cells assessed as reduction of virus-induced cytopathic effect after 3 days by colorimetric formazan-based MTS assay; assay type: functional, organism-based; conditions: 72 h; method in brief: as §1
Human alphaherpesvirus 1 [1] = experiment: Antiviral activity against Human herpesvirus 1 strain KOS infected human HEL cells assessed as reduction of virus-induced cytopathic effect after 3 days by colorimetric formazan-based MTS assay; assay type: functional, organism-based; conditions: Human alphaherpesvirus 1, KOS, 72 h; method in brief: as §1
Felid alphaherpesvirus 1 = experiment: Antiviral activity against Felid herpesvirus 1 infected cat CRFK cells assessed as reduction of virus-induced cytopathic effect after 3 days by colorimetric formazan-based MTS assay; assay type: functional, organism-based; conditions: Felid alphaherpesvirus 1, CRFK, 72 h
Method in brief: (§2)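 Cells grown to confluency in 96-well plates ([…], Vero for lines 9–10) were infected with 100 CCID50 of virus, and serial compound dilutions were added at infection. Plates were incubated at 37 °C for 3 days, until complete CPE appeared in untreated virus controls.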

[2] = test system: Feline infectious peritonitis virus; experiment: Antiviral activity against Feline Infectious peritonitis virus infected cat CRFK cells assessed as reduction of virus-induced cytopathic effect after 3 days by colorimetric formazan-based MTS assay; assay type: functional, organism-based; conditions: Alphacoronavirus 1, CRFK, 72 h; method in brief: as §1
[3] = Cytotoxicity against Felis catus (cat) CRFK cells assessed as change in cellular morphology; assay type: cell-based; conditions: crfk
Method in brief: (§3)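 Uninfected cells were exposed to compound in parallel with the antiviral cultures. The read-out is the minimum cytotoxic concentration that causes a microscopically detectable alteration of normal cell morphology.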

[4] = Inhibition of beta lactamase assessed as increase in time taken for iodine decolorization relative to control; design: concentration or dose not given beside the values; conditions: concentration not given here
[5] = Inhibition of beta lactamase assessed as time for decolorization of iodine (reference value: 79.5 secs)
CCRF-CEM = experiment: Cytotoxicity against Homo sapiens (human) CEM cells assessed as growth inhibition after 72 hr by coulter counter analysis; assay type: functional, cell-based
Method in brief: (§4)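 Cells in growth medium were allowed to proliferate with variable compound amounts at 37 °C in a humidified CO2 atmosphere. Incubation ran 48 h for L1210, 72 h for CEM and 96 h for HeLa. Cells were then counted with a Coulter counter.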

L1210 = experiment: Cytotoxicity against Mus musculus (mouse) L1210 cells assessed as growth inhibition after 48 hr by coulter counter analysis; assay type: functional, cell-based; conditions: L1210, 48 h; method in brief: as §4
Influenza A virus = experiment: Antiviral activity against Unidentified Influenza A virus (H1N1) infected MDCK cells assessed as reduction of virus-induced cytopathic effect after 3 days by colorimetric formazan-based MTS assay; assay type: functional, organism-based; conditions: 72 h; method in brief: as §1
[6] = (§5) Cytotoxicity against MDCK cells assessed as change in cellular morphology; assay type: cell-based, Canis lupus familiaris; conditions: dog, MDCK cells; method in brief: as §3
MDCK = experiment: as §5; assay type: cell-based, Canis lupus familiaris; conditions: dog, mdck; method in brief: as §3
Punta Toro virus = experiment: Antiviral activity against Punta Toro virus infected in African green monkey Vero cells assessed as reduction of virus-induced cytopathic effect after 3 days by colorimetric formazan-based MTS assay; assay type: functional, organism-based; conditions: 72 h; method in brief: as §1
Coxsackievirus B4 [7] = experiment: Antiviral activity against Human coxsackievirus B4 infected African green monkey Vero cells assessed as reduction of virus-induced cytopathic effect after 3 days by colorimetric formazan-based MTS assay; assay type: functional, organism-based; conditions: Enterovirus B, 72 h; method in brief: as §1
Respirovirus muris = experiment: Antiviral activity against Sendai virus infected African green monkey Vero cells assessed as reduction of virus-induced cytopathic effect after 3 days by colorimetric formazan-based MTS assay; assay type: functional, organism-based; conditions: 72 h
[8] = test system: Mammalian orthoreovirus 1; experiment: Antiviral activity against Mammalian orthoreovirus 1 infected African green monkey Vero cells assessed as reduction of virus-induced cytopathic effect after 3 days by colorimetric formazan-based MTS assay; assay type: functional, organism-based; conditions: Mammalian orthoreovirus 1, Vero, 72 h; method in brief: as §2
Human respirovirus 3 = experiment: Antiviral activity against Human parainfluenza virus 3 infected African green monkey Vero cells assessed as reduction of virus-induced cytopathic effect after 3 days by colorimetric formazan-based MTS assay; assay type: functional, organism-based; conditions: Human respirovirus 3, Vero, 72 h; method in brief: as §2
[9] = Cytotoxicity against Chlorocebus aethiops (African green monkey) Vero cells assessed as change in cellular morphology; assay type: cell-based; conditions: chlorocebus sabaeus
[10] = test system: Respiratory syncytial virus; experiment: Antiviral activity against Respiratory syncytial virus infected human HeLa cells assessed as reduction of virus-induced cytopathic effect after 3 days by colorimetric formazan-based MTS assay; assay type: functional, organism-based; conditions: 72 h; method in brief: as §1
[11] = test system: Vesicular stomatitis virus; experiment: Antiviral activity against Vesicular stomatitis virus infected human HeLa cells assessed as reduction of virus-induced cytopathic effect after 3 days by colorimetric formazan-based MTS assay; assay type: functional, organism-based; conditions: 72 h; method in brief: as §1
Coxsackievirus B4 [12] = experiment: Antiviral activity against Human coxsackievirus B4 infected human HeLa cells assessed as reduction of virus-induced cytopathic effect after 3 days by colorimetric formazan-based MTS assay; assay type: functional, organism-based; conditions: Enterovirus B, 72 h; method in brief: as §1
[13] = (§6) Cytotoxicity against Homo sapiens (human) HeLa cells assessed as change in cellular morphology; assay type: cell-based; conditions: HeLa cells; method in brief: as §3
HeLa = experiment: as §6; assay type: cell-based; conditions: hela; method in brief: as §3
Human alphaherpesvirus 1 [14] = experiment: Antiviral activity against acyclovir-resistant thymidine kinase negative Human herpesvirus 1 strain KOS infected human HEL cells assessed as reduction of virus-induced cytopathic effect after 3 days by colorimetric formazan-based MTS assay; assay type: functional, organism-based; conditions: Human alphaherpesvirus 1, KOS, 72 h; method in brief: as §1
[15] = test system: Vesicular stomatitis virus; experiment: Antiviral activity against Vesicular stomatitis virus infected human HEL cells assessed as reduction of virus-induced cytopathic effect after 3 days by colorimetric formazan-based MTS assay; assay type: functional, organism-based; conditions: 72 h; method in brief: as §1
Vaccinia virus = experiment: Antiviral activity against Vaccinia virus infected human HEL cells assessed as reduction of virus-induced cytopathic effect after 3 days by colorimetric formazan-based MTS assay; assay type: functional, organism-based; conditions: Orthopoxvirus vaccinia, 72 h; method in brief: as §1
Human alphaherpesvirus 2 = experiment: Antiviral activity against Human herpesvirus 2 strain G infected human HEL cells assessed as reduction of virus-induced cytopathic effect after 3 days by colorimetric formazan-based MTS assay; assay type: functional, organism-based; conditions: Human alphaherpesvirus 2, strain G, 72 h; method in brief: as §1
[16] = Cytotoxicity against Homo sapiens (human) HEL cells assessed as change in cellular morphology; assay type: cell-based
Candida albicans = experiment: Antifungal activity against Candida albicans assessed as growth inhibition at 50 ug/ml by cup-plate method (reference value: 8 to 10 mm); assay type: functional; conditions: read-out: DIZ
Aspergillus niger = experiment: Antifungal activity against Aspergillus niger assessed as growth inhibition at 50 ug/ml by cup-plate method (reference value: 8 to 10 mm); assay type: functional; conditions: read-out: DIZ
Salmonella typhi = experiment: Antibacterial activity against Salmonella enterica subsp. enterica serovar Typhi assessed as growth inhibition at 50 ug/ml by cup-plate method (reference value: 8 to 10 mm); assay type: functional; conditions: read-out: DIZ
Proteus vulgaris = experiment: Antibacterial activity against Proteus vulgaris assessed as growth inhibition at 50 ug/ml by cup-plate method (reference value: 8 to 10 mm); assay type: functional; conditions: read-out: DIZ
Escherichia coli = experiment: Antibacterial activity against Escherichia coli assessed as growth inhibition at 50 ug/ml by cup-plate method (reference value: 8 to 10 mm); assay type: functional; conditions: read-out: DIZ
Bacillus subtilis = experiment: Antibacterial activity against Bacillus subtilis assessed as growth inhibition at 50 ug/ml by cup-plate method (reference value: 8 to 10 mm); assay type: functional; conditions: read-out: DIZ
Klebsiella pneumoniae = experiment: Antibacterial activity against Klebsiella pneumoniae assessed as growth inhibition at 50 ug/ml by cup-plate method (reference value: 8 to 10 mm); assay type: functional; conditions: read-out: DIZ
Staphylococcus aureus = experiment: Antibacterial activity against Staphylococcus aureus assessed as growth inhibition at 50 ug/ml by cup-plate method (reference value: 8 to 10 mm); assay type: functional; conditions: read-out: DIZ

SMILES: CCN(CC)CN1C(=O)/C(=N/NC(=S)Nc2ccccc2)c2ccccc21
- EC50 (Influenza B virus): > 0.16 µM
- EC50 (Influenza A virus H3N2): > 0.16 µM
- EC50 (Human alphaherpesvirus 1 [1]): 20 µM
- EC50 (Felid alphaherpesvirus 1): > 20 µM
- EC50 [2]: > 20 µM
- CC50 [3]: 32.3 µM
- inhibition [4]: 50.2%
- TIME [5]: 0.0443 h
- IC50 (CCRF-CEM): 11 µM
- IC50 (L1210): 13 µM
- EC50 (Influenza A virus): > 0.16 µM
- MCC [6]: 800 nM
- CC50 (MDCK): 1.6 µM
- EC50 (Punta Toro virus): > 20 µM
- EC50 (Coxsackievirus B4 [7]): > 20 µM
- EC50 (Respirovirus muris): > 20 µM
- EC50 [8]: > 20 µM
- EC50 (Human respirovirus 3): > 20 µM
- MCC [9]: 100 µM
- EC50 [10]: > 20 µM
- EC50 [11]: > 20 µM
- EC50 (Coxsackievirus B4 [12]): > 20 µM
- MCC [13]: ≥ 20 µM
- CC50 (HeLa): 10.8 µM
- EC50 (Human alphaherpesvirus 1 [14]): > 100 µM
- EC50 [15]: > 100 µM
- EC50 (Vaccinia virus): 20 µM
- EC50 (Human alphaherpesvirus 2): 15 µM
- MCC [16]: > 100 µM
- zone of inhibition at 50 µg/mL (Candida albicans): 21 mm
- zone of inhibition at 50 µg/mL (Aspergillus niger): 21 mm
- zone of inhibition at 50 µg/mL (Salmonella typhi): 21 mm
- zone of inhibition at 50 µg/mL (Proteus vulgaris): 21 mm
- zone of inhibition at 50 µg/mL (Escherichia coli): 11 mm
- zone of inhibition at 50 µg/mL (Bacillus subtilis): 11 mm
- zone of inhibition at 50 µg/mL (Klebsiella pneumoniae): 11 mm
- zone of inhibition at 50 µg/mL (Staphylococcus aureus): 11 mm

SMILES: CCN(CC)CN1C(=O)/C(=N/NC(=S)Nc2ccc(C)cc2)c2ccccc21
- EC50 (Influenza B virus): > 0.16 µM
- EC50 (Influenza A virus H3N2): > 0.16 µM
- EC50 (Human alphaherpesvirus 1 [1]): 14 µM
- EC50 (Felid alphaherpesvirus 1): > 0.8 µM
- EC50 [2]: > 0.8 µM
- CC50 [3]: 3.8 µM
- inhibition [4]: 45.5%
- TIME [5]: 0.0405 h
- IC50 (CCRF-CEM): 12 µM
- IC50 (L1210): 29 µM
- EC50 (Influenza A virus): > 0.16 µM
- MCC [6]: 800 nM
- CC50 (MDCK): 0.2 µM
- EC50 (Punta Toro virus): > 20 µM
- EC50 (Coxsackievirus B4 [7]): > 20 µM
- EC50 (Respirovirus muris): > 20 µM
- EC50 [8]: > 20 µM
- EC50 (Human respirovirus 3): > 20 µM
- MCC [9]: 100 µM
- EC50 [10]: > 20 µM
- EC50 [11]: > 20 µM
- EC50 (Coxsackievirus B4 [12]): > 20 µM
- MCC [13]: ≥ 20 µM
- CC50 (HeLa): 10.7 µM
- EC50 (Human alphaherpesvirus 1 [14]): ≥ 20 µM
- EC50 [15]: > 20 µM
- EC50 (Vaccinia virus): 11 µM
- EC50 (Human alphaherpesvirus 2): 12 µM
- MCC [16]: 100 µM
- zone of inhibition at 50 µg/mL (Candida albicans): 11 mm
- zone of inhibition at 50 µg/mL (Aspergillus niger): 11 mm
- zone of inhibition at 50 µg/mL (Salmonella typhi): 21 mm
- zone of inhibition at 50 µg/mL (Proteus vulgaris): 11 mm
- zone of inhibition at 50 µg/mL (Escherichia coli): 21 mm
- zone of inhibition at 50 µg/mL (Bacillus subtilis): 21 mm
- zone of inhibition at 50 µg/mL (Klebsiella pneumoniae): 11 mm
- zone of inhibition at 50 µg/mL (Staphylococcus aureus): 21 mm
